# Shown are actives, neighbours in structure and some others; about 2% of the full set was active somewhere.
# CHRM5 antagonist: human M5 muscarinic receptor antagonists, primary screen, CHO cells, Fluo-8 calcium fluorescence | inhibition, % at 3 µM | Muscarinic acetylcholine receptor M5 (Homo sapiens), P08912 | 360,000 tested, 0.59% active | CHO-hM5 cells, ACh EC80;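 active = inhibition above a per-plate cutoff, the mean of that plate's test compounds plus 3 SD, cut at about 27% in these data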
# M1 PAM: human M1 muscarinic receptor positive allosteric modulators, primary screen, CHO-K1 cells, Fluo-8 calcium fluorescence, 1536-well | Muscarinic acetylcholine receptor M1 (Homo sapiens), P11229 | CHO-K1 hM1, ACh EC20; 0% = ACh EC20, 100% = maximal ACh | activation, % at 3 µM | 360,000 tested, 0.088% active | AID 588819, 2011; in the data active = activation above about 19%, passing the limit was not always enough
# Target sequence (P11229 whole entry, looked up): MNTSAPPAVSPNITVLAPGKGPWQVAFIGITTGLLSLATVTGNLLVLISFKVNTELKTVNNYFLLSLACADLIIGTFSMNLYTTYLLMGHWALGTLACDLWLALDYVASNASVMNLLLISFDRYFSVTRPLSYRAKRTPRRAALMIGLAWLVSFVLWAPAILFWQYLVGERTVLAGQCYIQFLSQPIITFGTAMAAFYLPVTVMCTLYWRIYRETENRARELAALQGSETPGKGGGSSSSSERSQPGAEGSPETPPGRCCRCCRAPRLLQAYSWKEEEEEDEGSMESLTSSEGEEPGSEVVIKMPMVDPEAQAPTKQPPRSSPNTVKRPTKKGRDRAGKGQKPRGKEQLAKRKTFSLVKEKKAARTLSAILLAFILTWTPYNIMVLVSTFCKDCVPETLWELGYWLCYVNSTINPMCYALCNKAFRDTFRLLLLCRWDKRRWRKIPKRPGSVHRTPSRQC
# CHRM1 antagonist: human M1 muscarinic receptor antagonists, primary screen, CHO-K1 cells, Fluo-8 calcium fluorescence, 1536-well | Muscarinic acetylcholine receptor M1 (Homo sapiens), P11229 | CHO-K1 hM1, ACh EC80 antagonist | inhibition, % at 3 µM | 360,000 tested, 1.3% active;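 active = percent inhibition above its own plate's cutoff, namely the mean of that plate's compound wells plus 3 SD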;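 also: peak over basal fluorescence ratio during 140 s after agonist addition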
# CHRM5 agonist: human M5 muscarinic receptor agonists, primary screen, CHO-K1 cells, Fluo-8 calcium fluorescence. Muscarinic acetylcholine receptor M5 (Homo sapiens), P08912. CHO-K1 hM5 cells; 0% DMSO wells, 100% maximal acetylcholine response. activation, % at 3 µM. 360,000 tested, 0.19% active. AID 624037, 2012;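 active = activation above the run's mean over test compounds plus 3 SD, cut at about 23% in these data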;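 also: signal is peak over basal fluorescence ratio across the kinetic read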
# CHRM1 agonist: human M1 muscarinic receptor agonists, primary screen, Fluo-8 calcium fluorescence, CHO-K1 cells, HTS. AID 588814, 2011. activation, % at 3 µM. Muscarinic acetylcholine receptor M1 (Homo sapiens), P11229. 360,000 tested, 0.33% active. CHO-K1 hM1, agonist mode; 0% DMSO, 100% acetylcholine EC100;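 active = activation above the run's mean compound activation plus 3 SD, cut at about 16% in these data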;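 also: peak over basal fluorescence ratio within a 140 s kinetic read after compound addition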
# M5 PAM: human M5 muscarinic receptor positive allosteric modulators, primary screen, CHO-K1 cells, Fluo-8 calcium fluorescence; activation, % at 3 µM; CHO-K1 hM5, ACh EC20 PAM; 0% = ACh EC20, 100% = ACh EC100; Muscarinic acetylcholine receptor M5 (Homo sapiens), P08912; AID 624038, 2012; 360,000 tested, 0.3% active;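 active = activation above the run cutoff, the mean activation of all test compounds plus 3 SD, cut at about 18% in these data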
#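 Probe or stimulus: acetylcholine, EC20 level; Assay system: human M5 receptor in CHO-K1 cells; Schedule: compound preincubation 140 s before EC20 acetylcholine addition; Technique: intracellular calcium via Fluo-8 fluorescence; Dosing: single-point, 3 µM nominal; Read-out basis: percent activation from peak-over-basal fluorescence ratio, scaled EC20-to-EC100 acetylcholine; Repeats: one well per compound, no replicates.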
# Hits are given with their value; – = inactive; · = no result given.
SMILES,CHRM5 antagonist,M1 PAM,CHRM1 antagonist,CHRM5 agonist,CHRM1 agonist,M5 PAM
CCN(CC1CCCN(CCc2cccc(F)c2)C1)C(=O)c1cc2ccccc2o1 (centres undefined),–,–,53,–,–,–
O=C(Nc1ccc(F)cc1)N[C@H]1CC[C@H](CCNS(=O)(=O)c2cccc(Cl)c2)O[C@@H]1CO,–,·,·,–,·,–
CCCCCCCCN1C(=O)[C@H](CC(=O)NCc2cccc3ccccc23)C[C@@]2(C(=O)OC)CC(C)(C)CC=C12,–,·,·,–,·,–
Cc1ccc(N(CC(=O)NCc2ccc(F)cc2)C(=O)c2csnn2)c(C)c1,–,–,–,–,–,–
CCn1nc(C(=O)N2CCc3ccccc3C2)c2ccccc2c1=O,–,–,–,–,–,–
COc1ccc(/C=N/NC(=O)C(=O)/C=C2\NC3(CCCC3)Cc3ccccc32)cc1,–,25,–,–,–,–
CCC1(c2ccccc2)NC(=O)N(CC(=O)Nc2ccccc2C(=O)N2CCCCC2)C1=O (centres undefined),–,–,–,–,–,–
O=C(COc1ccccc1Cl)c1ccc[nH]1,–,–,29.1,–,–,–
Cc1cc(C(=O)Nc2cccc(-c3ccc(N4CCOCC4)nn3)c2)ccc1[N+](=O)[O-],–,–,35.2,–,–,–
Cc1ccc(C(C)C)c2c1C(c1ccc3c(c1)OCO3)CC(=O)O2 (centres undefined),–,–,–,–,20.6,–
O=C1NC[C@@H](CCCCN2C[C@H](Cc3ccc(O)cc3)N(CC3CCCCC3)C(=O)C2=O)N(CCc2ccccc2)C1=O,–,·,·,–,·,–
O=C(N/N=C/c1ccc(OC2CSC2)cc1)c1ccccc1,–,–,–,–,32.3,–
Cc1ccccc1C(=O)NC1CCN(CC(=O)Nc2c(C)cccc2C)CC1,–,–,–,–,–,31.6
CCOC(=O)c1ccc(NC(=O)c2ccc(C)c(S(=O)(=O)N3CCOCC3)c2)cc1,29,–,51,–,–,–
O=c1[nH]cc(S(=O)(=O)N2CCN(c3ccc(F)cc3)CC2)c(=O)[nH]1,–,–,–,–,–,–
CC1=NOC(=O)/C1=C\c1ccc(-c2ccc(Br)cc2)o1,31,–,34,–,–,–
O=C(Cc1ccccc1)Nc1nc(-c2ccc(F)c(F)c2)cs1,–,–,37,–,–,–
CC1(Oc2ccc(Cl)cc2)CCN(Cc2ccc(-c3ccccn3)cc2)C1 (centres undefined),–,–,–,–,–,–
CCN1C(=O)S/C(=C/c2ccc(Sc3nc4ccccc4[nH]3)o2)C1=O,–,–,31,–,–,–
CCCn1cnc2c(=O)oc3ccccc3c21,–,–,–,–,–,30
COc1ccc(/C=N/NC(=O)C(=O)N2CCCC2)cc1,–,–,–,–,–,–
CC(=O)c1c(C)[nH]c(C(=O)OCC(=O)N2CCN(c3ccccc3)CC2)c1C,–,–,–,–,–,–
Cc1noc(C)c1CSc1ccccc1C(=O)O,–,–,–,–,–,–
COC(=O)CNc1nc(-c2cccnc2)nc2ccccc12,–,–,–,–,–,–
Cc1cc(=O)n2nc(N3CCCC3C(=O)NCCCN3CCCCC3)sc2n1 (centres undefined),–,–,–,–,–,19
SMILES,CHRM5 antagonist,M1 PAM,CHRM1 antagonist,CHRM5 agonist,CHRM1 agonist,M5 PAM
CC(C)C(=O)N1CCCC1(C)C(=O)Nc1ccccc1 (centres undefined),–,–,–,–,–,–
CCN(c1ccccc1)S(=O)(=O)c1ccc2c(c1)CC(C)N2C(=O)C1CC1 (centres undefined),27,–,–,–,–,–
c1ccc(CNc2ncnc3c2cnn3Cc2ccccc2)cc1,–,–,–,27.7,–,–
COc1cccc(CNc2nc3cc(C(C)=C(C)C)sc3c(=O)n2C)c1,–,–,–,–,–,–
COc1cc([N+](=O)[O-])c2nc(C(=O)O)ccc2c1,–,–,–,–,–,–
Nn1c(=O)c2ccccc2n2c(SCc3ccccc3)nnc12,29.4,–,–,–,–,38.1
CCCNC(=O)N1CCN(C(c2ccccc2)c2ccccc2)CC1,–,–,–,–,–,–
CN(C)c1ccc(NC2=C(Cl)C(=O)c3ccccc3C2=O)cc1,34.4,–,–,–,–,–
N#CCOC(=O)C1c2ccccc2Oc2ccccc21,–,–,–,–,–,–
O=C(NCCCn1ccnc1)C(=O)NC1CCCCC1,–,–,–,–,–,18.8
O=C(/C=C/c1ccc(OC2CSC2)cc1)c1ccccc1,–,–,–,–,–,–
COc1ccc(C(=O)OCC(=O)Nc2ccc(OC)c(S(=O)(=O)N3CCCCC3)c2)cc1[N+](=O)[O-],–,–,–,–,–,–
O=C(c1ccc2c(c1)OCO2)C1CCCN(Cc2cccc(C(F)(F)F)c2)C1 (centres undefined),–,–,63,–,–,–
Cc1nc(SCC(=O)NC2CCS(=O)(=O)C2)c2c3c(sc2n1)CCCC3 (centres undefined),–,–,26,–,–,–
N#CCCN1CCN(CCC#N)C1=S,–,–,–,30,16,–
CCN(CC)c1ccc(/C=N/NC(=O)c2ccc3c(c2)OCCO3)cc1,28,–,–,–,–,–
CC(C)CC(N)c1csc(Nc2cc(Oc3ccccc3)ncn2)n1 (centres undefined),–,–,–,–,–,–
COCCCN(Cc1cc(OC)c(OC)c(OC)c1)C(=S)Nc1cccc(Cl)c1,–,–,–,–,–,–
Cc1cc(C(=O)OCC(=O)NC(C)c2ccc(F)cc2)c(C)o1 (centres undefined),–,–,–,–,–,–
CCSc1ncc(Cl)c(C(=O)Nc2ccc(S(=O)(=O)Nc3onc(C)c3C)cc2)n1,48,22,–,–,–,–
CCOC(=O)C1=C(N)Oc2c(oc(CO)cc2=O)C1c1ccc(Cl)cc1 (centres undefined),–,–,–,–,–,18.3
COC(=O)c1c(Sc2ccccc2)c2ccccc2n1C,–,–,–,57.5,35.0,–
Cc1cccc(C(=O)NCC(=O)NC2CCN(Cc3ccccc3)CC2)c1,–,–,–,–,–,–

# Assay outcomes from PubChem BioAssay.
